Active and inactive are the calls of the source. The rule behind the calls is not given here.
Key:
A-375 [1] = assay: Cytotoxicity against human A-375 cells assessed as reduction in cell viability incubated for 72 hrs by SRB assay; assay type: functional, cell-based; conditions: Homo sapiens, A-375, 72 h; read-out: EC50
HT-29 = assay: Cytotoxicity against human HT-29 cells assessed as reduction in cell viability incubated for 72 hrs by SRB assay; assay type: functional, cell-based; conditions: Homo sapiens, HT-29, 72 h; read-out: EC50
MCF7 = assay: Cytotoxicity against human MCF7 cells assessed as reduction in cell viability incubated for 72 hrs by SRB assay; assay type: functional, cell-based; conditions: Homo sapiens, MCF7, 72 h; read-out: EC50
A2780 = assay: Cytotoxicity against human A2780 cells assessed as reduction in cell viability incubated for 72 hrs by SRB assay; assay type: functional, cell-based; conditions: Homo sapiens, A2780, 72 h; read-out: EC50
FaDu = assay: Cytotoxicity against human FaDu cells assessed as reduction in cell viability incubated for 72 hrs by SRB assay; assay type: functional, cell-based; conditions: Homo sapiens, FaDu, 72 h; read-out: EC50
NIH3T3 = assay: Cytotoxicity against mouse NIH3T3 cells assessed as reduction in cell viability incubated for 72 hrs by SRB assay; assay type: cell-based; conditions: Mus musculus, NIH3T3, 72 h; read-out: EC50
[2] = Selectivity ratio of EC50 for mouse NIH3T3 cells to EC50 for human HT-29 cells; assay type: toxicity; conditions: NIH3T3 cells versus HT-29 cells, read-out: Ratio EC50
[3] = Selectivity ratio of EC50 for mouse NIH3T3 cells to EC50 for human MCF7 cells; assay type: toxicity; conditions: NIH3T3 cells versus MCF7 cells, read-out: Ratio EC50
[4] = Selectivity ratio of EC50 for mouse NIH3T3 cells to EC50 for human A2780 cells; assay type: toxicity; conditions: NIH3T3 cells versus A2780 cells, read-out: Ratio EC50
[5] = Selectivity ratio of EC50 for mouse NIH3T3 cells to EC50 for human FaDu cells
A-375 [6] = assay: Induction of apoptosis in human A375 cells assessed as necrotic cells at 6.2 uM measured after 24 hrs by Annexin V-FITC/propidium iodide staining based flow cytometry (reference value: 0.331%); assay type: functional
A-375 [7] = assay: Induction of apoptosis in human A375 cells assessed as late apoptotic cells at 6.2 uM measured after 24 hrs by Annexin V-FITC/propidium iodide staining based flow cytometry (reference value: 7.352%); assay type: functional
A-375 [8] = assay: Induction of apoptosis in human A375 cells assessed as viable cells at 6.2 uM measured after 24 hrs by Annexin V-FITC/propidium iodide staining based flow cytometry (reference value: 90.123%); assay type: functional; conditions: read-out: Activity
A-375 [9] = assay: Induction of apoptosis in human A375 cells assessed as early apoptotic cells at 6.2 uM measured after 24 hrs by Annexin V-FITC/propidium iodide staining based flow cytometry (reference value: 2.194%); assay type: functional
A-375 [10] = assay: Induction of apoptosis in human A375 cells assessed as necrotic cells at 6.2 uM measured after 48 hrs by Annexin V-FITC/propidium iodide staining based flow cytometry (reference value: 0.547%); assay type: functional
A-375 [11] = assay: Induction of apoptosis in human A375 cells assessed as late apoptotic cells at 6.2 uM measured after 48 hrs by Annexin V-FITC/propidium iodide staining based flow cytometry (reference value: 5.108%); assay type: functional
A-375 [12] = assay: Induction of apoptosis in human A375 cells assessed as viable cells at 6.2 uM measured after 48 hrs by Annexin V-FITC/propidium iodide staining based flow cytometry (reference value: 92.723%); assay type: functional; conditions: read-out: Activity
A-375 [13] = assay: Induction of apoptosis in human A375 cells assessed as early apoptotic cells at 6.2 uM measured after 48 hrs by Annexin V-FITC/propidium iodide staining based flow cytometry (reference value: 1.622%); assay type: functional
A-375 [14] = assay: Induction of apoptosis in human A375 cells at 6.2 uM measured after 24 hrs by microscopic analysis; assay type: functional, cell-based
In short: (§1)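 A375 cells treated at 3.0, 4.8 or 6.2 µM and inspected by light microscopy after 24 h or 48 h. Cell number and morphology were scored for apoptotic features: shrinkage, strangulation and blebbing.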

A-375 [15] = assay: Induction of apoptosis in human A375 cells assessed as cell shrinkage at 6.2 uM measured after 48 hrs by microscopic analysis; assay type: functional, cell-based; in short: as §1
A-375 [16] = assay: Induction of apoptosis in human A375 cells assessed as strangulation at 6.2 uM measured after 48 hrs by microscopic analysis; assay type: functional, cell-based; in short: as §1
A-375 [17] = assay: Induction of apoptosis in human A375 cells assessed as blebbing at 6.2 uM measured after 48 hrs by microscopic analysis; assay type: functional, cell-based; in short: as §1
A-375 [18] = assay: Cell cycle arrest in human A375 cells assessed as accumulation at subG1 phase measured after 24 hrs by propidium iodide staining based flow cytometry (reference value: 0.46%); assay type: functional
A-375 [19] = assay: Cell cycle arrest in human A375 cells assessed as accumulation at G1 phase measured after 24 hrs by propidium iodide staining based flow cytometry (reference value: 44.59%); assay type: functional
A-375 [20] = assay: Cell cycle arrest in human A375 cells assessed as accumulation at S phase measured after 24 hrs by propidium iodide staining based flow cytometry (reference value: 47.46%); assay type: functional
A-375 [21] = assay: Cell cycle arrest in human A375 cells assessed as accumulation at G2/M phase measured after 24 hrs by propidium iodide staining based flow cytometry (reference value: 7.48%); assay type: functional
A-375 [22] = assay: Cell cycle arrest in human A375 cells assessed as accumulation at subG1 phase measured after 48 hrs by propidium iodide staining based flow cytometry (reference value: 0.57%); assay type: functional
A-375 [23] = assay: Cell cycle arrest in human A375 cells assessed as accumulation at G1 phase measured after 48 hrs by propidium iodide staining based flow cytometry (reference value: 57.3%); assay type: functional
A-375 [24] = assay: Cell cycle arrest in human A375 cells assessed as accumulation at S phase measured after 48 hrs by propidium iodide staining based flow cytometry (reference value: 31.3%); assay type: functional
A-375 [25] = assay: Cell cycle arrest in human A375 cells assessed as accumulation at G2/M phase measured after 48 hrs by propidium iodide staining based flow cytometry (reference value: 10.83%); assay type: functional
[26] = Selectivity ratio of EC50 for mouse NIH3T3 cells to EC50 for human A375 cells; assay type: toxicity; conditions: NIH3T3 cells versus A375 cells, read-out: Ratio EC50

C=C(C)[C@@H]1CC[C@]2(C(=O)NCc3ccccc3)CC[C@]3(C)[C@H](CC[C@@H]4[C@@]5(C)C[C@H](OC(C)=O)[C@H](OC(C)=O)C(C)(C)[C@@H]5CC[C@]43C)[C@@H]12
EC50 (A-375 [1]): 3.14 µM | EC50 (HT-29): 20.7 µM | EC50 (MCF7): 11.3 µM | EC50 (A2780): 4.42 µM | EC50 (FaDu): 5.4 µM | EC50 (NIH3T3): > 70 µM | selectivity ratio [2]: 3.4 | selectivity ratio [3]: 6.2 | selectivity ratio [4]: 15.8 | Ratio EC50 [5]: 13 | Activity (A-375 [6]): 0.667% | Activity (A-375 [7]): 7.93% | viability at 6.2 µM (A-375 [8]): 81.9% | Activity (A-375 [9]): 9.546% | Activity (A-375 [10]): 1.449% | Activity (A-375 [11]): 20.078% | viability at 6.2 µM (A-375 [12]): 34.3% | Activity (A-375 [13]): 44.187% | Activity (A-375 [14]): Active | Activity (A-375 [15]): Active | Activity (A-375 [16]): Active | Activity (A-375 [17]): Active | Activity (A-375 [18]): 5.98% | Activity (A-375 [19]): 63.76% | Activity (A-375 [20]): 30.27% | Activity (A-375 [21]): 0% | Activity (A-375 [22]): 25.69% | Activity (A-375 [23]): 52.38% | Activity (A-375 [24]): 21.92% | Activity (A-375 [25]): 0%

C=C(C)[C@@H]1CC[C@]2(C(=O)O)CC[C@]3(C)[C@H](CC[C@@H]4[C@@]5(C)C[C@H](O)[C@H](O)C(C)(C)[C@@H]5CC[C@]43C)[C@@H]12
EC50 (A-375 [1]): 11.2 µM | EC50 (HT-29): 17.7 µM | EC50 (MCF7): 15.8 µM | EC50 (A2780): 12.3 µM | EC50 (FaDu): 16.5 µM | EC50 (NIH3T3): 17.3 µM | selectivity ratio [26]: 1.5 | selectivity ratio [2]: 1 | selectivity ratio [3]: 1.1 | selectivity ratio [4]: 1.4 | Ratio EC50 [5]: 1
